Xi reactivation – activators of inactive X chromosome reactivation, primary screen, imaging, XiGFP fibroblasts, GFP high-content imaging, set 2 | XiGFP mouse fibroblasts, % GFP-positive cells imaging, 3 d; cells co-treated with 5-aza-dC sensitizer; scaled so ellipticine positive control = 100% | 0.055% of 360,000 active | activation, % at 7.58 µM | AID 743238, 2013;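 active = mean normalized replicate activation at least 10% and every replicate at or above 10%; inconclusive = only one of the two criteria met; inactive = mean below 10% and not all replicates reach 10%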;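 also: 0% = median of on-plate neutral control wells and 100% = ellipticine 6 µM median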
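Assay system – SV40-immortalized XiGFP fibroblast cells, line 68-5-11 · Buffer or medium – DMEM supplemented with 5-aza-dC as sensitizing agent · Dosing – one concentration, pinned · Benchmarks – positive control ellipticine, 6 µM final · Times – 3 days compound exposure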
MITF TRPM1 HTS – activators of MITF-driven TRPM1 promoter reporter, primary screen, cell-based, SK-MEL-5, luciferase, single point | SK-MEL-5 TRPM1-promoter luciferase, 24 h; % of positive control, neutral wells = 0 | activation, % at 12.5 µM | 0.75% of 300,000 active;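 active = mean activation of at least 80% with every replicate also reaching 80%; inconclusive = mean reaches 80% but some replicate falls short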;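 also: 0% = neutral control wells and 100% = parthenolide positive control wells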
Wnt bcat act – Wnt/beta-catenin pathway activators, primary screen, cell-based, plate reader, single point. activation, % at 9.35 µM. Wnt/beta-catenin reporter cell assay, activator. AID 743398, 2014. 1.2% of 300,000 active; in the data active = activation above about 30%, passing the limit was not always enough; inconclusive = no clear call, values can overlap the other calls;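 also: 0% = neutral control wells and 100% = positive control wells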
Vif imaging – HIV Vif self-association inhibitors, primary screen, imaging, HEK293T, single point; inhibition, % at 7.49 µM; 0.35% of 340,000 active; HEK293T cells, Vif self-association by quenched fluorescence, 24 h; in the data active = inhibition above about 50%, passing the limit was not always enough; inconclusive = no clear call, values can overlap the other calls; inactive = below about 31%
esBAF inh – Bmi1 luciferase reporter increase in mESCs, primary screen, esBAF inhibitor project, mouse ES cells, Bmi1 luciferase knock-in, single point; 24 h; 100% = twice the neutral-well signal; reporter increase, % at 12.5 µM; 2% of 350,000 active; AID 602393, 2012; in the data active = activation above about 40%; inconclusive = no clear call, values can overlap the other calls;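 also: 0% = median of the plate's neutral control wells and 100% = double that signal; a rise in the Bmi1 reporter signal indicates esBAF inhibition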
* marks the source's active call; other numbers are inactive results; ? = inconclusive; . = no result given. The list is not random: actives were taken first. Their share in the collection is about 2.6%.

SMILES	Xi reactivation	MITF TRPM1 HTS	Wnt bcat act	Vif imaging	esBAF inh
C[C@H](CO)N1C[C@H](C)[C@H](CN(C)C(=O)NC2CCCCC2)Oc2ccc(NC(=O)NC3CCCCC3)cc2C1=O	0	.	.	.	11
Cc1cc(Cl)n2c(nc3cc(F)c(F)cc32)c1C#N	1	-98	-22	77*	.
CS(=O)(=O)Nc1ccc2c(c1)[C@@H]1C[C@H](CC(=O)NCc3ccccn3)O[C@H](CO)[C@@H]1O2	0	.	.	.	-4
Fc1ccc(OCc2nnc(-c3ccccc3Br)o2)c(Cl)c1	0	?	4	-10	67*
COc1cccc(CNc2ccc(F)c(Cl)c2)c1O	.	88*	.	3	25
CCCNC(=O)N1CC2(CCN(C(=O)C3CCCC3)CC2)c2c([nH]c3cc(OC)ccc23)[C@H]1CO	0	.	.	.	.
COc1ccc(NC(=O)N2CCCc3ccccc32)cc1	.	23	54*	0	41*
c1ccc(-c2nc(NCC3CCCO3)c3oc4ccccc4c3n2)cc1 (configuration not stated)	.	-8	.	3	1
Cc1nn(C)c(=O)n1-c1ccc(Oc2ccccc2)cc1	.	5	.	8	5
COc1ccc(S(=O)(=O)Nc2ccc3c(c2)C(=O)N([C@H](C)CO)C[C@H](C)[C@H](CN(C)Cc2ccc4c(c2)OCO4)O3)cc1	0	.	.	.	-7
CCN(CC)c1ccc(NC(=O)c2cncc(Br)c2)cc1	.	58	.	-1	.
CCn1nc(C(=O)OCC(=O)NCC(C)C)c2ccccc2c1=O	0	9	1	-2	.
CC(=O)c1ccc(OCc2cc(C(=O)NC3CCCCC3)no2)cc1	0	103*	32*	-3	.
O=C(Nc1ccccc1)C1=C[C@H](c2ccc(C(F)(F)F)cc2)C[C@H](OCCCCO)O1	2	42	10	4	34
COc1cccc(NC(=O)C(=O)NCC2CCCN2S(=O)(=O)c2ccccc2)c1 (configuration not stated)	1	158*	43*	-16	79*
CN(C)C(=O)C[C@@H]1CC[C@H](NS(=O)(=O)c2ccccc2)[C@H](CO)O1	0	.	.	.	-2
COc1ccc(-c2csc(N(CC3CCCO3)C(=O)c3ccc(C)cc3)n2)cc1 (configuration not stated)	.	.	38*	-5	-34
CCOC(=O)c1ccc(NC(=O)N2CCc3ccccc32)cc1	.	73	40*	-9	68*
Cc1cccc(NC(=S)Nc2ccccn2)c1	0	26	60*	-8	.
Cc1ccc(S(=O)(=O)Nc2ccc3c(c2)C(=O)N([C@@H](C)CO)C[C@H](C)[C@@H](CN(C)C(=O)CCC(F)(F)F)OCCCC[C@H](C)O3)cc1	0	.	.	.	-6
C=CCn1c(O)c(C2=c3ccccc3=NC2=O)s/c1=N/c1nccs1	0	.	-4	88*	-1
Cc1c(/C(O)=C2/C(=O)C(=O)N(Cc3cccnc3)C2c2cccs2)cnn1-c1ccccc1 (configuration not stated)	.	53	-3	4	46*
COc1ccc(CNC(=O)C[C@@H]2C=C[C@H](NC(=O)Nc3ccc4c(c3)OCO4)[C@H](CO)O2)cc1	1	.	.	.	2
O=C(CCc1ccccc1)c1ccc2c(c1)OCCCO2	.	122*	.	19	76*
O=C(Nc1cccc(Cl)c1Cl)c1csc([C@H]2C[C@H](O)[C@@H](CO)O2)n1	0	.	42*	.	77*
SMILES	Xi reactivation	MITF TRPM1 HTS	Wnt bcat act	Vif imaging	esBAF inh
CO[C@@H]1CN(C)C(=O)c2cc(NC(=O)c3cccc(F)c3)ccc2OC[C@@H](C)N(C(C)=O)C[C@H]1C	0	.	.	.	1
O=C(c1ccc(F)cc1)N1CC(=O)N2[C@H](CO)[C@H](c3ccc(-c4cccnc4)cc3)[C@H]2C1	0	.	.	.	.
Cn1ccc2cc(NC(=O)Nc3cccnc3)ccc21	0	71	13	6	56*
CCC(C)n1c(-c2cccs2)nc2nc3ccccc3nc21 (configuration not stated)	.	-11	.	68*	-10
C[C@H]1CN([C@@H](C)CO)C(=O)c2cc(NS(=O)(=O)c3cccs3)ccc2O[C@@H]1CN(C)C(=O)NC1CCCCC1	-1	.	.	.	-2
CC(C)NC(=O)Nc1ccc2c(c1)C(=O)N([C@@H](C)CO)C[C@H](C)[C@@H](CN(C)C(=O)Nc1ccc(F)cc1)OCCCC[C@@H](C)O2	0	.	.	.	-2
CC1CCc2sc(C(=O)N3CCC(C(N)=O)CC3)cc2C1 (configuration not stated)	0	.	36*	2	34
COc1ccc(S(=O)(=O)Nc2ccccc2OC)cc1NC(=O)c1cc2ccccc2oc1=O	1	90*	.	-3	.
COc1ccc(CCN(Cc2ccccn2)C(=S)Nc2cccc(C)c2)cc1OC	0	6	45*	8	-3
Cc1ccc(Nc2nc(CSc3n[nH]c(N)n3)cs2)cc1	0	93*	43*	-1	-50
COc1ccc(S(=O)(=O)Nc2cccc3c2O[C@@H](CN(C)C(=O)NC(C)C)[C@@H](C)CN([C@@H](C)CO)C3=O)cc1	1	.	.	.	-2
Cc1cc2nc(-c3ccc(SCc4ccccn4)nc3)[nH]c2cc1C	0	67	?	-9	64*
CCn1nnc(NC(=O)C(c2ccccc2)c2ccccc2)n1	0	-8	0	1	-8
Cc1ccc(C2C(C(=O)c3cccs3)=C(O)C(=O)N2c2ccc(S(N)(=O)=O)cc2)cc1 (configuration not stated)	0	12	-1	-10	.
CO[C@@H]1CN(C)C(=O)c2ccc(NC(C)=O)cc2OC[C@H](C)N(Cc2ccc(F)cc2)C[C@H]1C	0	.	.	.	2
CCCSc1nc(N)nc(-c2cccs2)c1C#N	.	76	.	-4	48*
O=C(O)CCCCn1c(SCc2ccccc2Cl)nc2ccsc2c1=O	0	0	-1	59*	.
COC(=O)c1ccc(N=NN2CCCCCC2)cc1	0	106*	0	2	.
O=C(CCCCn1ccc(=O)[nH]c1=O)Nc1ccc(O)c(C(=O)O)c1	0	2	-6	78*	-5
Cc1ccc(OCc2ccc(Br)cc2)c([N+](=O)[O-])n1	0	.	61*	.	.
COc1cc2sc3ccc(-c4ccc(CN5CCOCC5)cc4)cc3c(=O)c2cc1OC	0	-4	22	-25	20
CO[C@H](CN(C)S(=O)(=O)c1ccc(F)cc1)[C@@H](C)CN([C@@H](C)CO)S(=O)(=O)c1cccc(Cl)c1	0	.	.	.	1
C[C@@H]1CN([C@@H](C)CO)C(=O)c2c(c3ccccc3n2C)-c2ccccc2CO[C@H]1CN(C)C(=O)Nc1ccc2c(c1)OCO2	0	.	.	.	86*
COc1ccccc1NC(=O)C(=O)N/N=C/c1cccs1	0	48	15	-9	76*
COCC#Cc1ccc2c(c1)O[C@H](CN(C)Cc1ccc(F)cc1)[C@H](C)CN([C@H](C)CO)S2(=O)=O	-1	.	.	.	-5
COc1ccc2c3c(n(C)c2c1)[C@@H](CO)N(C(=O)Cc1ccccc1)CC31CN(C(=O)Cc2ccccc2)C1	0	.	.	.	.
